Screening results deposited in PubChem by Broad Institute.
In the library only some 1.9% were active in any assay of this set; here they are far more common.
Cneo AK release – Cryptococcus neoformans cell lysis inducers, primary screen, AK release luminescence, single concentration | lysis activity, % at 15 µM | C. neoformans lysis, adenylate kinase release luminescence, 4 h; normalised: neutral wells 0, clomiphene wells 100 | hit rate 0.2% among 360,000 | AID 651654, 2012;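 active means mean lysis activity across replicates of at least 80%, whatever share of replicates individually reach that level; inactive means mean lysis activity below 80%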
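Material: C. neoformans cells; Schedule: 4 h static compound exposure, 37 °C, read 1 h post-reagent; Measured by: adenylate kinase release luminescence; Read-out: signal increase indicating cell lysis; Controls: Clomiphene as positive lysis control.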
DENV2 CPE – inhibitors of DENV2 cytopathic effect, primary screen, cell-based, plate reader, single concentration | CPE inhibition, % at 9.99 µM | DENV2-infected cells, cytopathic effect rescue | hit rate 1.7% among 350,000 | AID 651640, 2012; in the data active means CPE inhibition above about 20%, passing the limit was not always enough; tested in BHK-21 cells;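 further: 0% = median of neutral control wells and 100% = median of positive control wells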
PGC1a acetyl inh – inhibitors of PGC1a acetylation signal, primary screen, cell-based, U2OS, AlphaScreen, inhibitor mode; AlphaScreen anti-acetyl-lysine; with virally co-expressed GCN5 acetyltransferase; inhibition, % at 15.6 µM; hit rate 0.17% among 350,000; AID 651687, 2012;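 active means every replicate shows inhibition of at least 40%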;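 further: 0% = neutral control wells and 100% = positive control wells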
XiGFP reactiv – activators of inactive X chromosome reactivation, primary screen, imaging, XiGFP fibroblasts, GFP high-content imaging, set 2; XiGFP mouse fibroblasts, % GFP-positive cells imaging, 3 d; cells co-treated with 5-aza-dC sensitizer; scaled so ellipticine positive control = 100%; activation, % at 7.58 µM; hit rate 0.055% among 360,000;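 active means mean normalized replicate activation at least 10% and every replicate at or above 10%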;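 further: 0% = median of on-plate neutral control wells and 100% = ellipticine 6 µM median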
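System: 68-5-11 XiGFP fibroblast line; Timing: 3 days compound exposure; Compound dosing: one concentration, pinned; Benchmarks: positive control ellipticine, 6 µM final; Buffer or medium: DMEM containing 5-aza-dC.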
CFTR F508del cor – F508del CFTR correction, initial screen, CFBE line, single point. AID 720511, 2013. hit rate 0.36% among 350,000. activity (quench increase), % at 7.58 µM. CFBE cells, YFP halide quenching; stimulated with forskolin plus potentiator P3; % fluorescence drop versus neutral controls;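 active means mean added fluorescence quench of at least 8% versus neutral control, with both replicates also reaching 8%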;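 further: cells transiently co-express mutant CFTR-F508del with the halide-sensitive YFP; corrector assay measuring rescue of mutant channel to the surface after 24 h compound exposure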
FN deposit inh – inhibitors of fibronectin matrix deposition, primary screen, AH1F cells, Alexa488-fibronectin fluorescence, plate reader. inhibition, % at 12.6 µM. AH1F fibroblasts, overnight. AID 743247, 2014. hit rate 0.086% among 350,000;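 active means mean inhibition across replicates of 30% or more, regardless of how many single replicates reach that level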;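 further: positive control wells lacked labelled fibronectin entirely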
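Assay system: AH1F fibroblast monolayer, labelled fibronectin deposition. Amount: 10000 cells per well. Also added: labelled fibronectin 24 nM. Compound: single-point pinned compound. Incubation: cell attachment 1 h, compound and FN exposure overnight. Detection: fluorescence after three HBSS washes, excitation 485 nm, emission 525 nm. Read-out: inhibition of fibronectin deposition signal.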
Numbers without * were called inactive; ? = inconclusive; . = not tested or not shown; ! = a repeat was not active.

SMILES	Cneo AK release	DENV2 CPE	PGC1a acetyl inh	XiGFP reactiv	CFTR F508del cor	FN deposit inh
COCC(=O)N1[C@H](C(=O)Nc2ccccc2)[C@@H](CO)[C@@H]2Cn3c(ccc(-c4cccnc4)c3=O)[C@@H]21	48.5	-5.3	.	0.3	.	.
CN(C(=O)c1ccc(NC(=O)Cc2cccc(NC(=O)C3CCN(C(=O)C4CC4)CC3)c2)cc1)C1CC1	-3.5	34.0*	-13.4	-0.2	-0.1	-2.8
Cc1ccc(NC(=S)NC(=O)C2CCC2)cc1C	15.5	68.9*	.	-0.1	6.0	-0.2
C[C@@H]1CCCCO[C@@H](CN(C)S(=O)(=O)c2ccc(F)cc2)[C@H](C)CN([C@@H](C)CO)C(=O)c2cc(NC(=O)Cc3ccccc3)ccc2O1	-0.1	?	10.7	0.1	3.1	-2.9
Cc1ccc(S(=O)(=O)N(C)C[C@@H]2Oc3ncc(/C=C/c4ccccc4)cc3C(=O)N([C@H](C)CO)C[C@@H]2C)cc1	0.3	23.5*	-23.8	0.7	2.0	.
C[C@H]1CN([C@@H](C)CO)C(=O)c2cc(C#CC3(O)CCCC3)cnc2O[C@@H]1CN(C)C(=O)C1CC1	.	.	5.1	-0.3	-1.1	.
COc1cccc(S(=O)(=O)N(C)C[C@@H]2Oc3ncc(C#Cc4ccc(F)cc4)cc3C(=O)N([C@H](C)CO)C[C@@H]2C)c1	-0.9	?	-30.2	-1.0	-4.0	.
CCOC(=O)c1nn(-c2ccc3ccccc3c2)cc1O	-2.4	4.5	.	16.9*	0.4	-3.3
COc1ccc2c3c(n(C)c2c1)[C@H](CO)N(C(=O)C1CC1)CC31CCN(Cc2cccc(F)c2)CC1	.	-24.3	3.8	0.0	15.4*	9.4
CC(=O)Nc1ccc2cc3ccc(NC(C)=O)cc3nc2c1	-0.5	-0.1	3.3	0.0	10.0*	-18.1
CC(=O)c1ccc(OCc2cc(C(=O)NCCN3CCCC(O)C3)no2)cc1 (stereo not drawn)	0.2	-2.6	.	0.1	1.0	-1.4
C[C@H](CO)N1C[C@H](C)[C@@H](CN(C)C(=O)Nc2ccccc2)Oc2c(NS(C)(=O)=O)cccc2C1=O	-4.1	4.3	4.5	0.0	-1.3	5.1
C[C@@H]1CN([C@H](C)CO)C(=O)CCCn2cc(nn2)CO[C@@H]1CN(C)Cc1cccc(C(=O)O)c1	1.9	-4.1	-0.5	0.5	1.0	1.1
COCC(=O)Nc1ccc2c(c1)C(=O)N(C)C[C@H](OC)[C@H](C)CN[C@H](C)CO2	-3.3	.	10.8	-0.1	-1.0	-25.8
S=c1nc[nH]c2c1cnn2Cc1ccccc1	0.6	-4.1	44.6*	0.0	-5.9	-5.0
C[C@H]1CN([C@@H](C)CO)C(=O)c2cc(C#CCN(C)C)cnc2O[C@H]1CN(C)Cc1ccccc1F	-1.1	8.0	3.8	-1.1	.	3.7
C[C@@H]1CN([C@@H](C)CO)C(=O)c2cc(NC(=O)c3ccccc3)ccc2O[C@@H](C)CCCCO[C@@H]1CN(C)Cc1ccccc1	-7.7	34.7*	-0.5	0.1	1.5	-4.5
C[C@@H]1CN([C@H](C)CO)C(=O)c2cccc(NC(=O)Nc3ccc4c(c3)OCO4)c2O[C@@H]1CN(C)Cc1ccc(C(F)(F)F)cc1	42.0	36.4*	4.8	0.1	-1.7	.
COCCNC(=O)C[C@H]1C[C@@H]2c3cc(NS(=O)(=O)c4ccc(F)cc4)ccc3O[C@@H]2[C@H](CO)O1	-2.4	0.9	-0.5	0.0	-2.5	-0.4
C[C@H](CO)N1C[C@H](C)[C@@H](CN(C)Cc2ccc3c(c2)OCO3)Oc2ccc(NC(=O)Cc3cn(C)c4ccccc34)cc2CC1=O	-1.7	-7.3	-26.1	-0.3	-2.8	.
C/C=C/c1ccc(C2[C@H]3CNC[C@@H]2N3C(=O)NCCC)cc1 (stereo partly drawn)	.	25.4*!	9.4	0.2	-5.2	-8.4
